The sample as a whole holds a higher share of hits than the screen did.
Avidin fluor = compound fluoresces at 488/530 nm on avidin beads; compound fluorescence 488/530 nm, flow cytometry; hits give high values; fluorescence (KMESF) at 10 µM; hit rate 0.38% among 220,000; in the data active = fluorescence above about 47
ABCB1 inh = blocks JC-1 efflux by human ABCB1 transporter; P08183; CCRF-Adr cells, flow cytometry; inhibition, % at 6.6 µM; hit rate 0.067% among 190,000; AID 1326; in the data active = inhibition above about 40%;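 also: higher value means more JC-1 retained so stronger ABCB1 efflux block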
GSH bead fluor = GSH bead compound fluorescence profile | GSH beads flow cytometry, compound fluorescence 488/530 nm; hits give high values | fluorescence (KMESF) at 10 µM | hit rate 0.25% among 190,000; in the data active = fluorescence above about 89;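 also: glutathione beads carrying GST-tagged Bcl family fusion proteins plus one bare bead set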
PKD1 inh = inhibitors of human PKD1 kinase; hit rate 0.056% among 200,000; Q15139; AID 797; PKD1 kinase fluorescence polarization assay; inhibition, % (test concentration not listed)
Lmaj promast = Leishmania major promastigote growth inhibition | hit rate 9% among 200,000 | inhibition, % at 10 µM | Leishmania major promastigotes, resazurin fluorescence viability | AID 1063;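 also: promastigotes grown with compound for 44 hours at 28 °C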
ABCG2 block = blocks JC-1 efflux by human ABCG2 transporter; Q9UNQ0; IgMXP3 cells, flow cytometry; inhibition, % at 6.6 µM; hit rate 0.1% among 190,000; AID 1325;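 active = inhibition above 80%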
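Incubation: cells with compound and JC-1, 10 min at 25 °C, rotating, no wash / Test system: IgMXP3 (ABCG2) plus far-red-tagged CCRF-Adr (ABCB1) cells / Compound dosing: one concentration, 6.6 µM final / Also added: JC-1 fluorescent substrate / Evaluation: efflux inhibition in percent versus controls / Detection: flow cytometry, 530 nm JC-1 signal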
Hits are given with their value; – = inactive; · = no result given. Rule as the data show it, unless noted: active = inhibition above about 50%; inactive = the rest.

SMILES	Avidin fluor	ABCB1 inh	GSH bead fluor	PKD1 inh	Lmaj promast	ABCG2 block
Cn1ncc2c(O/N=C(\N)c3ccc(C(C)(C)C)cc3)ncnc21	–	·	·	·	·	·
O=C(Nc1cc(Cl)ccc1Cl)c1ccc(-c2ccccc2)cc1	–	–	–	–	51	–
CCc1ccc(-c2nc(NC(=S)NC(=O)c3cccs3)sc2C)cc1	57	–	–	–	–	–
O=C(COC(=O)c1ccc(Cl)cc1O)NC(=O)C1CCCCC1	–	–	–	–	–	–
COc1ccc(/C=C/C(=O)c2ccc3c4c(cccc24)CC3)cc1OC	–	–	–	–	60	–
C/C(=N\O)C(C)(C)Nc1cccc(Br)c1	–	·	·	·	·	·
O=c1oc2ccccc2c(NC(c2ccccc2)c2ccccc2)c1[N+](=O)[O-]	–	–	–	–	–	–
COc1ccc(S(=O)(=O)Nc2ccccc2C(=O)OC2CCCN(C)C2)cc1OC (centres undefined)	–	–	–	–	100	–
CC1CN(C(=O)C2(C)CC2(Cl)Cl)CC(C)O1 (centres undefined)	–	–	–	–	–	–
NC(=O)c1cc(NC(=O)c2ccc(NS(=O)(=O)c3cccs3)cc2)cc(C(N)=O)c1	–	·	·	·	·	·
CCN(CC)c1nc2ccccc2n2cnnc12	–	–	–	–	–	–
CNCCCC1Sc2ccccc2Oc2ccccc21 (centres undefined)	–	–	–	–	100	–
COc1cccc(NC(=O)c2ccc(CN3CCOCC3)cc2)c1	–	–	–	–	–	–
CCN(CCn1cccn1)C(=O)CCc1nnc(C2(c3ccc(Cl)cc3)CCC2)o1	–	–	–	–	–	–
Cc1ccc(-c2ccc(=O)n(CC(=O)Nc3cccc(C(=O)N4CCN(C)CC4)c3)n2)cc1	–	–	–	–	–	–
COc1ccc(CNC(=O)c2cc3c(=O)n4ccccc4nc3n(Cc3ccco3)c2=N)cc1	·	·	·	–	–	·
Cc1ccccc1CN1CCN(CC2CC3C=CC2C3)CC1 (centres undefined)	–	–	–	–	87	–
COc1ccc(/C=N/NC(=O)Cn2ccnc2C)cc1OC	–	·	·	·	·	·
Cc1nnc(SCC(=O)Nc2cc(C(C)(C)C)nn2-c2ccccc2)s1	–	–	–	–	–	–
Cc1c(/C=N/Nc2ccc(F)cc2)c(O)n(C)c(=O)c1C#N	–	–	–	–	60	–
O=c1c2cc(NC(=S)NC3CCN(Cc4ccccc4)CC3)ccc2nc2n1CCCCC2	–	–	–	–	54	–
C=CCOC(=O)C(C#N)c1nc2ccccc2nc1N1CCN(Cc2ccccc2)CC1 (centres undefined)	–	–	–	–	51	–
COc1ccc(NC(=O)CC2C(=O)N(C)C(=S)N2Cc2cccs2)cc1 (centres undefined)	–	–	–	–	54	–
CCOC(=O)C1(Cc2ccccc2)CCN(Cc2nccn2CC)CC1	–	–	–	–	–	–
CN1/C(=C\C(=O)C[n+]2ccc3ccccc3c2)C(C)(C)c2ccccc21	–	–	–	–	100	–
SMILES	Avidin fluor	ABCB1 inh	GSH bead fluor	PKD1 inh	Lmaj promast	ABCG2 block
Cc1noc(C)c1C(=O)N1CCN(c2ccc(OCc3ccccc3)cc2)CC1	–	·	·	·	·	·
Cc1cc(SCC(=O)N/N=C/c2ccc(O)c(O)c2)c(C)cc1Br	–	–	–	–	72	–
Cc1cc(C)cc(NC(=O)CCN2CC(C)OC(C)C2)c1 (centres undefined)	–	–	–	–	80	–
CC1Cc2ccccc2N1C(=O)Cn1cnc2ccccc21 (centres undefined)	–	–	–	–	–	–
C=CCn1c(CNc2ccccc2)nnc1SCC(=O)N/N=C/c1ccccc1O	–	–	–	–	97	–
O=C1c2cccc3cccc(c23)C(=O)N1CCN1CCN(C(=S)Nc2ccccc2)CC1	–	–	–	–	95	–
Cc1ccc(NC(=O)C(C)N2CCCC2)cc1Cl (centres undefined)	–	–	–	–	–	–
O=C(/C=C/c1cn(CC(O)CN2CCCCC2)c2ccccc12)c1cccs1 (centres undefined)	–	–	–	–	99	–
O=C(CSc1ccc2nnc(CCNS(=O)(=O)c3ccccc3)n2n1)Nc1nc2ccccc2s1	–	–	–	–	–	–
CC(=O)Nc1cccc(-c2cn3ccc(C)cc3n2)c1	–	–	–	–	–	–
N/C(=N\OC(=O)c1cnn(-c2ccccc2)c1C(F)(F)F)c1ccc(C(F)(F)F)cc1	–	·	·	·	·	·

Screens as filed in PubChem.
